# How the values were obtained:
# MV4-11 = assay: Cytotoxicity against human MV411 cells after 72 hrs by MTS assay; assay type: functional, cell-based; settings: MV4-11, 72 h
# In short: (§1)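 Commercial screen: tumour cells seeded at 0.5 to 100 x 10³ cells/well the day before dosing, then exposed 72 h to compound in duplicate, 9 serial 3.16-fold dilutions from 198 µM top concentration. MTS added for a further 4 h at 37 °C, absorbance read; IC50 taken as 50% inhibition of viability by curve fitting.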
# MIA PaCa-2 = assay: Cytotoxicity against human MIAPaCa2 cells after 72 hrs by MTS assay; assay type: functional, cell-based; settings: MIA PaCa-2, 72 h; in short: as §1
# MCF7 = assay: Cytotoxicity against human MCF7 cells after 72 hrs by MTS assay; assay type: functional, cell-based; settings: MCF7, 72 h; in short: as §1
# [1] = Cytotoxicity against human Hs445 cells after 72 hrs by MTS assay; assay type: functional, cell-based; settings: Hs 445, 72 h; in short: as §1
# [2] = Cytotoxicity against African green monkey Vero cells measured after 3 days by CelltiterGlo luminescence assay; assay type: cell-based; settings: chlorocebus sabaeus
# In short: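 Vero cells seeded and left overnight; growth medium then replaced by serial compound dilutions, added in triplicate; medium-only wells defined 0% cytotoxicity. On day 3 cells were lysed and ATP content measured by luciferase luminescence (CellTiter-Glo); CC50 obtained from a 4-PL curve fit.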
# SW-620 = assay: Cytotoxicity against human SW620 cells after 72 hrs by MTS assay; assay type: functional, cell-based; settings: SW-620, 72 h; in short: as §1
# HEL 92.1.7 = assay: Cytotoxicity against human HEL 92.1.7 cells after 72 hrs by MTS assay; assay type: functional, cell-based; settings: HEL 92.1.7, 72 h; in short: as §1
# Chikungunya virus = assay: Antiviral activity against Chikungunya virus infected in African green monkey Vero cells assessed as reduction in virus-induced cytopathic effect pretreated for 1 hr followed by viral infection measured after 3 days by crystal violet staining based assay; assay type: functional, organism-based
# RL = assay: Cytotoxicity against human RL cells after 72 hrs by MTS assay; assay type: functional, cell-based; in short: as §1
# Carboxypeptidase Y = target: T1, Carboxypeptidase Y (Saccharomyces cerevisiae (strain ATCC 204508 / S288c) (Baker's yeast), UniProt P00729); assay: Prodrug activation assessed as yeast carboxypeptidase Y mediated (2S)-2-((((2R,3S,4R,5R)-5-(6-azido-5-fluoro-2,4-dioxo-3,4-dihydropyrimidin-1(2H)-yl)-3,4-dihydroxytetrahydrofuran-2-yl)methoxy)(phenoxy)phosphorylamino)propanoic acid formation at pH 7.6 measured within 10 mins by 31P NMR analysis; settings: pH 7.6, 10 min
# T1 sequence (P00729 whole entry): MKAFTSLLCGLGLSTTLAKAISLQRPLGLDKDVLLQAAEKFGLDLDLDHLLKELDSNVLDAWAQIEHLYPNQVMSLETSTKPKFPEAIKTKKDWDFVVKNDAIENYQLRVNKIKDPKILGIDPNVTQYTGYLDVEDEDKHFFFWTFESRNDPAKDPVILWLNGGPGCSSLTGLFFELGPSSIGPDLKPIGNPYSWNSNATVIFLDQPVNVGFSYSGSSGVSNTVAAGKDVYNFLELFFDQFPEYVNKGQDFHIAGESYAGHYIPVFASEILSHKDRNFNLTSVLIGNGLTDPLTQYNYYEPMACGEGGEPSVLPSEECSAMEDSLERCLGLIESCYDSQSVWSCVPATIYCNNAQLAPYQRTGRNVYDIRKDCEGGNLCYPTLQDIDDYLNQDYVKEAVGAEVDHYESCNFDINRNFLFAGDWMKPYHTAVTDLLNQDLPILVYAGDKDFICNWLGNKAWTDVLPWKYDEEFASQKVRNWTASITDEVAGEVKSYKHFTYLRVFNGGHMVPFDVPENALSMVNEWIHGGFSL
# In short: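 ProTide (5.0 mg) dissolved in acetone-d6 (0.15 mL) plus Trizma buffer pH 7.6 (0.30 mL), treated with carboxypeptidase Y; conversion followed by ³¹P NMR over 14 h.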
# [3] = target: Orotidine 5'-phosphate decarboxylase (Methanobacterium thermoautotrophicum, UniProt O26232); assay: Inhibition of Methanobacterium thermoautotrophicum ODCase; design: species or system Methanothermobacter thermautotrophicus
# [4] = target: T2, Uridine 5'-monophosphate synthase (Homo sapiens, UniProt P11172); assay: Inhibition of human ODCase
# T2 sequence (P11172 whole entry): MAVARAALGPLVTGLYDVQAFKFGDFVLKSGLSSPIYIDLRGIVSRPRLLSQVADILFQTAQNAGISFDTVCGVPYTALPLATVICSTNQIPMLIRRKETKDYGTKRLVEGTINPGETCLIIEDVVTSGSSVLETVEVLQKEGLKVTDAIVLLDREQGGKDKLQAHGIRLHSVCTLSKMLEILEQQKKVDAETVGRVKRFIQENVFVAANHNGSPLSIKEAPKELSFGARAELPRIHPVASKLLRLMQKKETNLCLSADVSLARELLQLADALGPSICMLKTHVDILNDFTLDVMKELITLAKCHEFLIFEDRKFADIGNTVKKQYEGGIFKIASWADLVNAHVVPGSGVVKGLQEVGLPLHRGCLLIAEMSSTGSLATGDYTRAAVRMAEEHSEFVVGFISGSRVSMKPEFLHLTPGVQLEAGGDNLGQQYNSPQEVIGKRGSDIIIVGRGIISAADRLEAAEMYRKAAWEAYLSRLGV
# Orotidine 5'-phosphate decarboxylase, sequence (O26232 whole entry): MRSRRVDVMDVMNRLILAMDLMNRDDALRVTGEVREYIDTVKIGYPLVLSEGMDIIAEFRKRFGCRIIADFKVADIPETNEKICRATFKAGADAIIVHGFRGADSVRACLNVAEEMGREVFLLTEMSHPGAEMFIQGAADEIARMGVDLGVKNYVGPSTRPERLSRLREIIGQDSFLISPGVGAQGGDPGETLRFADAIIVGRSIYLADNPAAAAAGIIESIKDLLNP
Structure (SMILES),IC50 (MV4-11) [µM],IC50 (MIA PaCa-2) [µM],IC50 (MCF7) [µM],IC50 [1] [µM],CC50 at 72 h [2] [µM],IC50 (SW-620) [µM],IC50 (HEL 92.1.7) [µM],EC50 (Chikungunya virus) [µM],IC50 (RL) [µM],Drug metabolism (Carboxypeptidase Y) [ppm],Ki [3] [µM],Ki [4] [µM]
Cc1c(F)c(=O)[nH]c(=O)n1[C@@H]1O[C@H](COP(=O)(N[C@@H](C)C(=O)OCc2ccccc2)Oc2cccc3ccccc23)[C@@H](O)[C@H]1O (some centres undefined),> 50,> 50,> 50,> 50,> 200,> 50,> 50,> 200,> 50,,,
C[C@H](NP(=O)(OC[C@H]1O[C@@H](n2c(I)c(F)c(=O)[nH]c2=O)[C@H](O)[C@@H]1O)Oc1cccc2ccccc12)C(=O)OCc1ccccc1 (some centres undefined),0.08,0.63,3.93,0.71,,0.52,0.4,,0.4,,,
O=c1[nH]c(=O)n([C@@H]2O[C@H](CO)[C@@H](O)[C@H]2O)c(I)c1F,0.04,0.02,0.67,0.38,,0.5,0.1,,0.1,,,
CCc1c(F)c(=O)[nH]c(=O)n1[C@@H]1O[C@H](COP(=O)(N[C@@H](C)C(=O)OCc2ccccc2)Oc2cccc3ccccc23)[C@@H](O)[C@H]1O (some centres undefined),,,> 50,10,53.1,12,> 50,> 50,27,,,
Cc1c(F)c(=O)[nH]c(=O)n1[C@@H]1O[C@H](COP(=O)(N[C@@H](C)C(=O)OCC(C)(C)C)Oc2cccc3ccccc23)[C@@H](O)[C@H]1O (some centres undefined),> 50,> 50,> 50,> 50,81.3,> 50,> 50,> 200,> 50,,,
C[C@H](NP(=O)(OC[C@H]1O[C@@H](n2c(N=[N+]=[N-])c(F)c(=O)[nH]c2=O)[C@H](O)[C@@H]1O)Oc1cccc2ccccc12)C(=O)OCc1ccccc1 (some centres undefined),6.3,27,44,15,81.8,28,29,> 200,12,,,
C[C@H](NP(=O)(OC[C@H]1O[C@@H](n2c(N=[N+]=[N-])c(F)c(=O)[nH]c2=O)[C@H](O)[C@@H]1O)Oc1ccccc1)C(=O)O (some centres undefined),,,,,,,,,,4.68 to 4.87,,
CCCCCCOC(=O)[C@H](C)NP(=O)(OC[C@H]1O[C@@H](n2c(C)c(F)c(=O)[nH]c2=O)[C@H](O)[C@@H]1O)Oc1ccccc1 (some centres undefined),> 50,> 50,> 50,> 50,> 200,> 50,> 50,> 200,> 50,,,
C[C@H](NP(=O)(OC[C@H]1O[C@@H](n2c(N=[N+]=[N-])c(F)c(=O)[nH]c2=O)[C@H](O)[C@@H]1O)Oc1ccccc1)C(=O)OCc1ccccc1 (some centres undefined),8,22,20,23,,13,17,,21,,,
NC(=O)c1[nH]nc([C@@H]2O[C@H](CO)[C@@H](O)[C@H]2O)c1O [PYRAZOFURIN],,,,,,,,,,,6.2,0.017
CCOC(=O)[C@H](C)NP(=O)(OC[C@H]1O[C@@H](n2c(N=[N+]=[N-])c(F)c(=O)[nH]c2=O)[C@H](O)[C@@H]1O)Oc1ccccc1 (some centres undefined),> 50,> 50,> 50,44,,> 50,> 50,,> 50,,,
